Test results: article PMC3772774 (Molecular cancer therapeutics, 2013)

Experiments:
[1] = system: c-Myc activation; assay: c-Myc activation sensor luciferase assay in SK-ST stable cells; assay type: cell-based, human; settings: for fold by which IC50 for sensor signal inhibition is higher than that of NTZ: SK-ST cells, PD98059 2hrs, U0126 1hr, Atorvastatin 16hrs
[2] = biological target: full-length firefly luciferase (SK-FST cells) (Photinus pyralis, UniProt P08659); assay: Full-length firefly luciferase control assay in SK-FST stable cells; assay type: cell-based; settings: 16hrs treatment
How it was run: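 SKBR3 cells stably expressing full-length firefly luciferase on a single vector, selected with 3μg/ml puromycin, grown in McCoy's 5a with 10% FBS at 37°C, 5% CO2. Test compound was applied for 16hrs. D-Luciferin (45μg/ml in PBS, pH 7.0) was added to the medium and IVIS images were taken at 2-min intervals until peak. Photon output was normalized to total lysate protein; ≥3 repeats.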

[3] = system: phospho c-Myc; assay: Western blot of endogenous phospho c-Myc in lymphoma cells; assay type: cell-based; settings: read-out: IC50 of inhibition of phospho c-Myc level
How it was run: (§1)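 SKBR3 (McCoy's 5a), lymphoma (RPMI plus 3.96×10-4% 2-mercaptoethanol) and osteosarcoma 1325 (DMEM) cells, all with 10% FBS, at 37°C, 5% CO2, were exposed to test compound as in the sensor assay. Lysates (50μg protein) were immunoblotted for phospho-c-Myc (Thr58/Ser62) and c-Myc, with β-actin as loading control, then ECL and densitometry. IC50 came from a four-parameter nonlinear fit of fold-change against log concentration; ≥3 repeats.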

[4] = system: phospho c-Myc; assay: Western blot of endogenous phospho c-Myc in osteosarcoma cells; assay type: cell-based; settings: read-out: IC50 of inhibition of phospho c-Myc level
How it was run: as §1

[5] = system: c-Myc; assay: c-Myc inhibition in different cancer cell lines; assay type: cell-based; settings: read-out: IC50 for c-Myc inhibition, range over different cancer cell lines
How it was run: as §1

[6] = system: SKBR3 cells; assay: MTS cell toxicity assay in SKBR3 cells; assay type: cell-based, human
[7] = system: SK-ST xenografts; assay: SK-ST breast cancer xenograft model in nude mice; assay type: in vivo
[8] = system: SK-FST xenografts; assay: SK-FST breast cancer xenograft model in nude mice; assay type: in vivo; settings: 200mg/kg gavage twice a day, about 18 days after implantation

full-length firefly luciferase (SK-FST cells), sequence (P08659 whole entry): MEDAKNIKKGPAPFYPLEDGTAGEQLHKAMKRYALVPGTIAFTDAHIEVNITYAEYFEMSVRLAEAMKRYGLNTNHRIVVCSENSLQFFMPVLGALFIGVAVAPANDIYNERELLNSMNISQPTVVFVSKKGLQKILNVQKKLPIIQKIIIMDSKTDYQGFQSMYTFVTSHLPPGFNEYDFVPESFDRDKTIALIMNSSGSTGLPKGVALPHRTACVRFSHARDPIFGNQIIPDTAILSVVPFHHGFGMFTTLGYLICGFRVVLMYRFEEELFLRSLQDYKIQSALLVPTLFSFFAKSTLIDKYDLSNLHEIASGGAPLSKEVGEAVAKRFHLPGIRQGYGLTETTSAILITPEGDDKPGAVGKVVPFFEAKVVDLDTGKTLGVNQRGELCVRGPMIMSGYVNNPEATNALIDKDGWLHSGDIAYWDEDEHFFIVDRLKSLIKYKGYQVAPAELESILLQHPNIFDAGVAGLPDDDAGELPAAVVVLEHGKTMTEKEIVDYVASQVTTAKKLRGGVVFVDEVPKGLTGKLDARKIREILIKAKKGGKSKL

## CC(C)c1c(C(=O)Nc2ccccc2)c(-c2ccccc2)c(-c2ccc(F)cc2)n1CC[C@@H](O)C[C@@H](O)CC(=O)O [Atorvastatin]
[1]
  fold by which IC50 for sensor signal inhibition is higher than that of NTZ: about 50 fold

## COc1cccc(-c2cc(=O)c3ccccc3o2)c1N [PD98059]
[1]
  fold by which IC50 for sensor signal inhibition is higher than that of NTZ: about 2000 fold

## CC(=O)Oc1ccccc1C(=O)Nc1ncc([N+](=O)[O-])s1 [NTZ, nitazoxanide]
[1]; Homo sapiens, 16 h, read-out: IC50 for the sensor signal inhibition
  IC50: ~100 nM
[2]
  change of FL signal in SK-FST cells (direct effect on luciferase activity): no significant changes
[3]
  IC50: 440 nM
[4]
  IC50: 12 nM
[5]
  IC50: 10 to 500 nM
[6]
  half-maximal lethal dose (LD50): about 1 μM
[7]; 200mg/kg gavage twice a day for 27 days
  common side effects (diarrhea, vomiting, skin rash): didn’t observe the common side effects
[7]; 200mg/kg gavage twice a day, 27 days after implantation, P=0.00007 vs CMC
  tumor growth by gross inspection and caliper measurements: drastic inhibition of tumor growth
[7]; 200mg/kg gavage twice a day, vs CMC group
  bioluminescent signal from SK-ST xenografts (c-Myc activation): greatly inhibited
[7]; tumor samples, 200mg/kg gavage twice a day, CMC group 5±2, P<0.03
  caspase-3 staining, average positive cells in each sample: 23±8 positive cells
[7]; western blot, NTZ vs CMC group
  endogenous phospho and c-Myc protein levels in tumor samples: greatly reduced
[8]
  bioluminescent signal of SK-FST xenografts: sustained decrease of the signal

## N#CC(=C(/N)Sc1ccccc1N)/C(C#N)=C(/N)Sc1ccccc1N [U0126]
[1]
  fold by which IC50 for sensor signal inhibition is higher than that of NTZ: ~500 fold
